Laboratory results from ChEMBL document CHEMBL4823270, “A first-in-class anticancer dual HDAC2/FAK inhibitors bearing hydroxamates/benzamides capped by pyridinyl-1,2,4-triazoles” (Eur J Med Chem, 2021).

How the values were obtained:
CAKI-1 [1] = assay: Antiproliferative activity against human CAKI-1 cells assessed as cell growth inhibition incubated for 24 hrs by MTT assay; type: functional, cell-based; settings: CAKI-1, 24 h
A498 [2] = assay: Antiproliferative activity against human A498 cells assessed as cell growth inhibition incubated for 24 hrs by MTT assay; type: functional, cell-based; settings: A498, 24 h
K562 = assay: Growth inhibition of human K562 cells at 10 uM incubated for 24 hrs by MTT assay relative to control; type: functional; settings: read-out: GI
In short: (§1)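 Cells seeded at 1 × 10^4 per well, cultured overnight, then exposed to 10 μM compound or DMSO (negative control) for 24 h. After a PBS wash, MTT (2 mg/ml) was added for 4 h at 37°C and formazan dissolved in DMSO. OD read at 570 nm. Growth inhibition = 1 − (OD treated/OD control); at least three independent experiments.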

[3] = biological target: T1, Protein deacetylase HDAC6 (Homo sapiens, UniProt Q9UBN7); assay: Inhibition of human full-length recombinant HDAC6 preincubated for 5 mins followed by HDAC substrate addition and further incubated for 45 mins by fluorescence microplate reader assay
T1 sequence (Q9UBN7 whole entry): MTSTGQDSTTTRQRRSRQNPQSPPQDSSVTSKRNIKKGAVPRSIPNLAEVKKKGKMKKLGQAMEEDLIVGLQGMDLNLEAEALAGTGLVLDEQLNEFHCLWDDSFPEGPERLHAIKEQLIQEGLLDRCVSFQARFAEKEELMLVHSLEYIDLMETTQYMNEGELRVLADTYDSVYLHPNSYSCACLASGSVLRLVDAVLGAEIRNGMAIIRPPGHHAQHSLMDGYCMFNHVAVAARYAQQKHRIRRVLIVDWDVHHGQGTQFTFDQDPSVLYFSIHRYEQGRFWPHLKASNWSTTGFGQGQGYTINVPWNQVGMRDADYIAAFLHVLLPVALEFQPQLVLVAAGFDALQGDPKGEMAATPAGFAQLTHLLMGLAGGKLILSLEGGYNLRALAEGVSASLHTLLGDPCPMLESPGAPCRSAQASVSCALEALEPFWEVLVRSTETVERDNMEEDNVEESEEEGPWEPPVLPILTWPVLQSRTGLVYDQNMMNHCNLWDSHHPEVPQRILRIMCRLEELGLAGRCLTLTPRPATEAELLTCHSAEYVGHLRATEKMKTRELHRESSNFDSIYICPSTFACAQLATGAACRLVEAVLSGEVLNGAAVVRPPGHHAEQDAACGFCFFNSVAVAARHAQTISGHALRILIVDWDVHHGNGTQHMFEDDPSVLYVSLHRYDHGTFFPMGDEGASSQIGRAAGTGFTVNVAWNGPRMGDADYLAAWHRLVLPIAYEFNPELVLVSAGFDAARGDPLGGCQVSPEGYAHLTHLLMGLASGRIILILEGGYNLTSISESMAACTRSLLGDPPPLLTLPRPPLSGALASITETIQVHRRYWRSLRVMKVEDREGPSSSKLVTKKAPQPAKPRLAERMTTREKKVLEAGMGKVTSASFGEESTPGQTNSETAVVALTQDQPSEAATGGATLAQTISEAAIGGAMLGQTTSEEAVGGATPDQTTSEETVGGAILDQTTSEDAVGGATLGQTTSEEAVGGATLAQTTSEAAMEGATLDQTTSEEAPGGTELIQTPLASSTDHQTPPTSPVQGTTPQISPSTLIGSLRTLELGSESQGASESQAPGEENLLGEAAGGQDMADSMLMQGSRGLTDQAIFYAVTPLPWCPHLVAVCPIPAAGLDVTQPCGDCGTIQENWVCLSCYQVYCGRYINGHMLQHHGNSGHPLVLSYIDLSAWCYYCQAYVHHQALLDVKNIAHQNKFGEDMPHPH

CAKI-1 [4] = assay: Growth inhibition of human CAKI-1 cells at 10 uM incubated for 24 hrs by MTT assay relative to control; type: functional; settings: read-out: GI; in short: as §1
Histone deacetylase 2 = Histone deacetylase 2 (Homo sapiens, UniProt Q92769); assay: Inhibition of human full-length recombinant HDAC2 preincubated for 5 mins followed by HDAC substrate addition and further incubated for 45 mins by fluorescence microplate reader assay
A498 [5] = assay: Growth inhibition of human A498 cells at 10 uM incubated for 24 hrs by MTT assay relative to control; type: functional; settings: read-out: GI; in short: as §1
KG-1 = assay: Growth inhibition of human KG-1 cells at 10 uM incubated for 24 hrs by MTT assay relative to control; type: functional; settings: KG-1, 24 h; in short: as §1
HT-29 = assay: Growth inhibition of human HT-29 cells at 10 uM incubated for 24 hrs by MTT assay relative to control; type: functional; settings: read-out: GI; in short: as §1
Histone deacetylase 3 = Histone deacetylase 3 (Homo sapiens, UniProt O15379); assay: Inhibition of human full-length recombinant HDAC3 preincubated for 5 mins followed by HDAC substrate addition and further incubated for 45 mins by fluorescence microplate reader assay
Focal adhesion kinase 1 = Focal adhesion kinase 1 (Homo sapiens, UniProt Q05397); assay: Inhibition of FAK (unknown origin) by FRET-based Z'-Lyte assay
In short: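 Recombinant FAK kinase activity measured with the FRET-based Z'-LYTE format; the same platform was used for a kinase panel (FAK, FLT, FRK, IGF-1R, BTK). IC50 values determined.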

Histone deacetylase 8 = biological target: T2, Histone deacetylase 8 (Homo sapiens, UniProt Q9BY41); assay: Inhibition of human full-length recombinant C-terminal His-tagged HDAC8 expressed in baculovirus infected Sf9 insect cells preincubated for 5 mins followed by HDAC substrate addition and further incubated for 45 mins by fluorescence microplate reader assay
T2 sequence (Q9BY41 whole entry): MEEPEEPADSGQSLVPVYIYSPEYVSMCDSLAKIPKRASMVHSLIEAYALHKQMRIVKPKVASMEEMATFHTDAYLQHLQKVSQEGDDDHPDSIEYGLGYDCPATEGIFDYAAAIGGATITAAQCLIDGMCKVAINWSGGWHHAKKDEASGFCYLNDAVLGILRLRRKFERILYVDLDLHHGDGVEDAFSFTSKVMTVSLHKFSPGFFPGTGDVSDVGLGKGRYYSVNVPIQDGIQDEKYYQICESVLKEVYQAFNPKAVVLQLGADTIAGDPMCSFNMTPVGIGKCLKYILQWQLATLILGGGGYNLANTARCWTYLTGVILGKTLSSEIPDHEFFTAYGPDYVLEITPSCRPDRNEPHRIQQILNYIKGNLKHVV

Histone deacetylase 1 = Histone deacetylase 1 (Homo sapiens, UniProt Q13547); assay: Inhibition of human full-length recombinant HDAC1 preincubated for 5 mins followed by HDAC substrate addition and further incubated for 45 mins by fluorescence microplate reader assay
HCT-116 = assay: Growth inhibition of human HCT-116 cells at 10 uM incubated for 24 hrs by MTT assay relative to control; type: functional; settings: read-out: GI; in short: as §1

Sequence of Histone deacetylase 3 (O15379 whole entry): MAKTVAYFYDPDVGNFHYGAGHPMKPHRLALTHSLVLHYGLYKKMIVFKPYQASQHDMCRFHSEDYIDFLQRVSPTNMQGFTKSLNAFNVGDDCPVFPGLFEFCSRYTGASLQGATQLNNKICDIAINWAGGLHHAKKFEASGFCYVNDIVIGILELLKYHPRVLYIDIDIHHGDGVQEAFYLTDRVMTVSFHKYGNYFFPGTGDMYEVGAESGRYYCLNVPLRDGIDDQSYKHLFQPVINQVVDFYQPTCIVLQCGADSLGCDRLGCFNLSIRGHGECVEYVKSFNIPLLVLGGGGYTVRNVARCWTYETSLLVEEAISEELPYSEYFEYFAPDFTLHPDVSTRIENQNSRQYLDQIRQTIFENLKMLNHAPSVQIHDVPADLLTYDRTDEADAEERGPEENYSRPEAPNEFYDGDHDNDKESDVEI
Sequence of Focal adhesion kinase 1 (Q05397 whole entry): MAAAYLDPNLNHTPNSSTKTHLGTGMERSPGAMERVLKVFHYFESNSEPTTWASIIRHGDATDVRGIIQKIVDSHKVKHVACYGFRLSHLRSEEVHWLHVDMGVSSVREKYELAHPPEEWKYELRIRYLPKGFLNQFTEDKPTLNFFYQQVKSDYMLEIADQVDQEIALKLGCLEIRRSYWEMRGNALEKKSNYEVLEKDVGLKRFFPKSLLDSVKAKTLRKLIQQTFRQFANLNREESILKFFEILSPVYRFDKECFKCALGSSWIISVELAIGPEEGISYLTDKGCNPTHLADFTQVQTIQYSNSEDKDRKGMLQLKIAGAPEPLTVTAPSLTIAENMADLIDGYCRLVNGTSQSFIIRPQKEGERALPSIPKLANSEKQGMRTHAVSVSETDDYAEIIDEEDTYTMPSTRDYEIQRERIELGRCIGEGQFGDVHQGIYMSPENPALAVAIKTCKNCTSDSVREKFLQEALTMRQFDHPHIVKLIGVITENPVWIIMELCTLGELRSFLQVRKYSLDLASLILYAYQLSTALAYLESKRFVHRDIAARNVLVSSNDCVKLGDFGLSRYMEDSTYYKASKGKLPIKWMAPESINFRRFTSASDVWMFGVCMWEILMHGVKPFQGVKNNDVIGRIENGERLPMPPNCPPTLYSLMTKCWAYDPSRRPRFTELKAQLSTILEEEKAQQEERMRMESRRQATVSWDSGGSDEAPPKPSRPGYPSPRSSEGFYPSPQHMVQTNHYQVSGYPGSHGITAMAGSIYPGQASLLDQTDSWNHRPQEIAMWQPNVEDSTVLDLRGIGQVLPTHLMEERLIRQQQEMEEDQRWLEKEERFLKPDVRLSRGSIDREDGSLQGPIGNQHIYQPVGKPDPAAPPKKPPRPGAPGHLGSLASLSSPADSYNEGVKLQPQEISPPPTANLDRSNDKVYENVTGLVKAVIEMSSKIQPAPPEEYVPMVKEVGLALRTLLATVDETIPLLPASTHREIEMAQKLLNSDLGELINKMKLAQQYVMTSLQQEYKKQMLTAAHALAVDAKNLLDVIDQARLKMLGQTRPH
Sequence of Histone deacetylase 1 (Q13547 whole entry): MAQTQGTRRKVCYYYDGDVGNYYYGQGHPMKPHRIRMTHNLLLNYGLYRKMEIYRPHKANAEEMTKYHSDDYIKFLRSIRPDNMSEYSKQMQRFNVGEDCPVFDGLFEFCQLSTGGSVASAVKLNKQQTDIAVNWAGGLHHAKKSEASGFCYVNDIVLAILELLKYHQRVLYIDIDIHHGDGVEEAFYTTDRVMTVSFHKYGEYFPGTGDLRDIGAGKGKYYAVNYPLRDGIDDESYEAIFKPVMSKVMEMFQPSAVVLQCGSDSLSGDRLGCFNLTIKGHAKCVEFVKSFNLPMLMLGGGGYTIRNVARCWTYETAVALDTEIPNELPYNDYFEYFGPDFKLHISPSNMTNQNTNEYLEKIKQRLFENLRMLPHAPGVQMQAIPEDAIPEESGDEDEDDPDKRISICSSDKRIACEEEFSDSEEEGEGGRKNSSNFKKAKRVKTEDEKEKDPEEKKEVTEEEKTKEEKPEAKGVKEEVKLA
Sequence of Histone deacetylase 2 (Q92769 whole entry): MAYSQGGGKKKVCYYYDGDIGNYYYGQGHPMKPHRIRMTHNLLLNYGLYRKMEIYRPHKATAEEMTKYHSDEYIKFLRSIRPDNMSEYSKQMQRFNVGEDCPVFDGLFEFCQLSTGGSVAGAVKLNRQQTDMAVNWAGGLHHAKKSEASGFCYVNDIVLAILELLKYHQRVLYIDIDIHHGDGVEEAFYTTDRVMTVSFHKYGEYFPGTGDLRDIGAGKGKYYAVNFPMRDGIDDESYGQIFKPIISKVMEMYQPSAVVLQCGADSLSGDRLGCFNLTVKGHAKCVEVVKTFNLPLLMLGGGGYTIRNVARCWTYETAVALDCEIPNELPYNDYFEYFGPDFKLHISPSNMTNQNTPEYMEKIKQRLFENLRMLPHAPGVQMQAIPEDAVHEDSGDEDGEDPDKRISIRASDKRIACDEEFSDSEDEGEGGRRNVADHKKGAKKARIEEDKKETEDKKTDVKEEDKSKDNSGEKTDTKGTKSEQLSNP

Compound | IC50 (CAKI-1 [1]) | IC50 (A498 [2]) | inhibition of growth at 10 µM (K562) | IC50 [3] | inhibition of growth at 10 µM (CAKI-1 [4]) | IC50 (Histone deacetylase 2) | inhibition of growth at 10 µM (A498 [5]) | inhibition in vitro at 10 µM (KG-1) | inhibition of growth at 10 µM (HT-29) | IC50 (Histone deacetylase 3) | IC50 (Focal adhesion kinase 1) | IC50 (Histone deacetylase 8) | IC50 (Histone deacetylase 1) | inhibition of growth at 10 µM (HCT-116)
CNC(=O)c1ccccc1Nc1nc(Nc2ccc(N3CCOCC3)cc2OC)ncc1Cl | 1.05 µM | 0.81 µM | – | – | – | – | – | – | – | – | – | – | – | –
C=CCn1c(SCc2ccc(C(=O)Nc3ccccc3N)cc2)nnc1-c1ccncc1 | 1.6 µM | 1.42 µM | 90.1% | 9.96 µM | 94.8% | 1.28 µM | 97.1% | 87.5% | 70.7% | 42.1 µM | 0.0156 µM | 22.5 µM | 11.8 µM | 80.5%
O=C(O)CCCCCSc1nnc(-c2ccncc2)n1-c1ccccc1 | 1.89 µM | 2.35 µM | 72.7% | 10.9 µM | 94.8% | 0.64 µM | 89.3% | 67.2% | 80.5% | 21.1 µM | 0.0361 µM | 11.1 µM | 8.95 µM | 78.5%
CCn1c(SCCCCCC(=O)Nc2ccccc2N)nnc1-c1ccncc1 | 98.3 µM | 77.6 µM | 10.4% | > 300 µM | 8.91% | 27.1 µM | 22.3% | 3.64% | 18.6% | > 300 µM | 0.141 µM | 198 µM | > 300 µM | 6.35%
C=CCn1c(SCCCCCC(=O)NO)nnc1-c1ccncc1 | 89.4 µM | 76.4 µM | 16.1% | 288 µM | 8.62% | 11.7 µM | 11.1% | 5.91% | 41.3% | 222 µM | 0.189 µM | 11.1 µM | > 300 µM | 2.07%
CCn1c(SCc2ccc(C(=O)Nc3ccccc3N)cc2)nnc1-c1ccncc1 | 80.7 µM | 124 µM | 8.67% | > 300 µM | 12.1% | 40.1 µM | 1.18% | 5.91% | 1.22% | > 300 µM | 0.112 µM | > 300 µM | > 300 µM | 1.85%
Cn1c(SCc2ccc(C(=O)NO)cc2)nnc1-c1ccncc1 | 11 µM | 20.9 µM | 16% | 14.4 µM | 48.2% | 4.35 µM | 31.8% | 72.1% | 54% | 56.4 µM | 0.0643 µM | 29.8 µM | 14.2 µM | –
Cn1c(SCCCCCC(=O)O)nnc1-c1ccncc1 | 16.5 µM | 12.3 µM | 18.2% | 78.4 µM | 34.7% | 7.36 µM | 45.3% | 55.9% | 34.2% | 84.6 µM | 0.0503 µM | 12 µM | 8.93 µM | 20.1%
O=C(NO)c1ccc(CSc2nnc(-c3ccncc3)n2-c2ccccc2)cc1 | 7.13 µM | 8.76 µM | 39.1% | 6.93 µM | 61.9% | 9.76 µM | 56.9% | 50.9% | 42.7% | 18 µM | 0.0224 µM | 12.8 µM | 15 µM | 29.3%
C=CCn1c(SCCCCCC(=O)O)nnc1-c1ccncc1 | 164 µM | 85.3 µM | 2.95% | > 300 µM | 3.25% | 10.1 µM | 11.4% | 15.4% | 21.2% | 246 µM | 0.124 µM | > 300 µM | 98.2 µM | 16.2%
CCCC(CCC)C(=O)O [VALPROIC ACID] | 2830 µM | 2140 µM | – | 215 µM | – | – | – | – | – | – | – | – | 84.2 µM | –
Cn1c(SCCCCCC(=O)Nc2ccccc2N)nnc1-c1ccncc1 | 9.87 µM | 13.4 µM | 44.9% | 14.2 µM | 50.8% | 14.4 µM | 45.3% | 63.1% | 71.4% | 84.1 µM | 0.0571 µM | 7.28 µM | 40.2 µM | 54.4%
CCn1c(SCCCCCC(=O)O)nnc1-c1ccncc1 | – | 125 µM | 1.58% | > 300 µM | 1.06% | 26.4 µM | 4.13% | 7.34% | 9.34% | 156 µM | 0.0762 µM | > 300 µM | 184 µM | 2.15%
O=C(CCCCCSc1nnc(-c2ccncc2)n1-c1ccccc1)NO | 92.4 µM | 174 µM | 8.34% | 246 µM | – | 32.4 µM | 4.36% | 11.2% | 1.09% | > 300 µM | 0.425 µM | > 300 µM | > 300 µM | 3.56%
